In brackets after ≈: the same amount, converted by molar mass.
Tests used:
Staphylococcus aureus [1] = experiment: Antibacterial activity against methicillin-resistant Staphylococcus aureus COL after 24 hrs by microdilution method; format: functional
Procedure, shortened: (§1)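 Broth microdilution in Mueller-Hinton broth with 0.85% NaCl, inoculum about 10^5 CFU per 100 μL. Compounds were diluted in water from 25.6 mg/mL stocks to final 2-fold series of 0.062–128 μg/mL. Plates were incubated 24 h at 35 °C. MIC was the lowest concentration at which all triplicate wells were clear, from three independent determinations.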

Pseudomonas aeruginosa = experiment: Antibacterial activity against Pseudomonas aeruginosa PAO1 after 24 hrs by microdilution method; format: functional; details: PAO1, 24 h
Procedure, shortened: (§2)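 Broth microdilution in Mueller-Hinton broth with 0.85% NaCl, inoculum about 10^5 CFU per 100 μL. Compounds diluted from 25.6 mg/mL stocks in water to 2-fold series, final 0.062–128 μg/mL. […] Three independent determinations.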

Staphylococcus aureus [2] = experiment: Antibacterial activity against methicillin-resistant Staphylococcus aureus N315 after 24 hrs by microdilution method; format: functional; details: N315, 24 h; procedure, shortened: as §1
Enterococcus [3] = experiment: Antibacterial activity against vancomycin resistant Enterococcus FN-1 after 24 hrs by microdilution method; format: functional; details: FN-1, 24 h; procedure, shortened: as §1
Enterococcus [4] = experiment: Antibacterial activity against vancomycin resistant Enterococcus NCTC 12201 after 24 hrs by microdilution method; format: functional; details: NCTC 12201, 24 h; procedure, shortened: as §1
Escherichia coli = experiment: Antibacterial activity against Escherichia coli K-12 after 24 hrs by microdilution method; format: functional; details: K-12, 24 h; procedure, shortened: as §2
[5] = Inhibition of Staphylococcus aureus DNA Topoisomerase 4-mediated decatenation of kDNA after 30 mins by densitometry
Procedure, shortened: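 Purchased S. aureus topoIV, one unit with 200 ng kDNA, 37 °C, 30 min. Products resolved on 1.0% agarose in TAE. IC50 of decatenation from densitometry by interpolation equation, at least three determinations.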

[6] = Inhibition of Escherichia coli DNA gyrase assessed as inhibition of pBR322 supercoiling by densitometry
Procedure, shortened: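 One unit of E. coli gyrase with 0.5 μg relaxed pBR322 DNA, 37 °C, 30 min. Stopped with sucrose/EDTA dye, run on 1.0% agarose in TAE. IC50 from densitometry via log-interpolation equation.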

Staphylococcus aureus [7] = experiment: Antibacterial activity against methicillin-resistant Staphylococcus aureus OM584 after 24 hrs by microdilution method; format: functional; details: OM584, 24 h; procedure, shortened: as §1
Staphylococcus aureus [8] = experiment: Antibacterial activity against methicillin-resistant Staphylococcus aureus OM481 after 24 hrs by microdilution method; format: functional; details: OM481, 24 h; procedure, shortened: as §1
Staphylococcus aureus [9] = experiment: Antibacterial activity against methicillin-susceptible Staphylococcus aureus 209P after 24 hrs by microdilution method; format: functional; procedure, shortened: as §1
[10] = Inhibition of Escherichia coli DNA topoisomerase 4 subunit ParC/DNA topoisomerase 4 subunit ParE-mediated decatenation of kDNA by densitometry
Procedure, shortened: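 Purchased E. coli topoIV kit enzyme, one unit with 200 ng kDNA, 37 °C, 30 min. Buffer: 50 mM HEPES-KOH pH 7.6, 5 mM magnesium acetate, 100 mM potassium glutamate, 10 mM DTT, 1 mM ATP, 40% glycerol. Gel on 1.0% agarose in TAE. IC50 of decatenation from densitometry by interpolation equation, at least three determinations.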

Staphylococcus aureus [11] = experiment: Antibacterial activity against vancomycin-intermediate Staphylococcus aureus Mu50 after 24 hrs by microdilution method; format: functional; details: Mu50, 24 h; procedure, shortened: as §1
Streptococcus pneumoniae = experiment: Antibacterial activity against Streptococcus pneumoniae R6 after 24 hrs by microdilution method; format: functional; details: R6, 24 h; procedure, shortened: as §2

Compound | MIC (Staphylococcus aureus [1]) [µg/mL] | MIC (Pseudomonas aeruginosa) [µg/mL] | MIC (Staphylococcus aureus [2]) [µg/mL] | MIC (Enterococcus [3]) [µg/mL] | MIC (Enterococcus [4]) [µg/mL] | MIC (Escherichia coli) [µg/mL] | IC50 [5] [µM] | IC50 [6] [µM] | MIC (Staphylococcus aureus [7]) [µg/mL] | MIC (Staphylococcus aureus [8]) [µg/mL] | MIC (Staphylococcus aureus [9]) [µg/mL] | IC50 [10] [µM] | MIC (Staphylococcus aureus [11]) [µg/mL] | MIC (Streptococcus pneumoniae) [µg/mL]
CC1O[C@H](Oc2c(-c3ccc(O)cc3)oc3cc(O)cc(O)c3c2=O)[C@@H](OC(=O)/C=C/c2ccc(O)cc2)[C@@H](O)[C@@H]1OC(=O)/C=C/c1ccc(O)cc1 (some centres undefined) | 1 (≈ 1.38 µM) | > 128 | 1 (≈ 1.38 µM) | 8 (≈ 11 µM) | 4 (≈ 5.52 µM) | > 128 | 2.7 | 3.11 | 2 (≈ 2.76 µM) | 1 (≈ 1.38 µM) | 0.5 (≈ 0.69 µM) |  |  | 
O=C(Cc1ccc(F)cc1)O[C@H]1[C@H](Oc2c(-c3ccc(O)c(O)c3)oc3cc(O)cc(O)c3c2=O)O[C@H](CO)[C@@H](O)[C@@H]1OC(=O)Cc1ccc(F)cc1 | 4 (≈ 5.43 µM) |  | 1 (≈ 1.36 µM) | 2 (≈ 2.72 µM) | 4 (≈ 5.43 µM) |  | 1.45 |  | 2 (≈ 2.72 µM) | 2 (≈ 2.72 µM) | 1 (≈ 1.36 µM) | 10.1 | 1 (≈ 1.36 µM) | 1 (≈ 1.36 µM)
CN[C@H](CC(C)C)C(=O)N[C@H]1C(=O)N[C@@H](CC(N)=O)C(=O)N[C@H]2C(=O)N[C@H]3C(=O)N[C@H](C(=O)N[C@H](C(=O)O)c4cc(O)cc(O)c4-c4cc3ccc4O)[C@H](O)c3ccc(c(Cl)c3)Oc3cc2cc(c3O[C@@H]2O[C@H](CO)[C@@H](O)[C@H](O)[C@H]2O[C@H]2C[C@](C)(N)[C@H](O)[C@H](C)O2)Oc2ccc(cc2Cl)[C@H]1O [VANCOMYCIN] | 0.25 (≈ 0.173 µM) |  | 0.25 (≈ 0.173 µM) | > 128 | > 128 |  |  |  | 0.25 (≈ 0.173 µM) | 0.25 (≈ 0.173 µM) | 0.25 (≈ 0.173 µM) |  | 8 (≈ 5.52 µM) | 0.25 (≈ 0.173 µM)
CCOc1ccc(CCC(=O)O[C@H]2[C@H](Oc3c(-c4ccc(O)c(O)c4)oc4cc(O)cc(O)c4c3=O)O[C@H](CO)[C@@H](O)[C@@H]2OC(=O)CCc2ccc(OCC)cc2)cc1 | 4 (≈ 4.9 µM) |  | 1 (≈ 1.22 µM) | 2 (≈ 2.45 µM) | 4 (≈ 4.9 µM) |  | 3.02 |  | 2 (≈ 2.45 µM) | 2 (≈ 2.45 µM) | 1 (≈ 1.22 µM) | > 12 | 1 (≈ 1.22 µM) | 1 (≈ 1.22 µM)
Cc1ccc(CCC(=O)O[C@H]2[C@H](Oc3c(-c4ccc(O)c(O)c4)oc4cc(O)cc(O)c4c3=O)O[C@H](CO)[C@@H](O)[C@@H]2OC(=O)CCc2ccc(C)cc2)cc1 | 4 (≈ 5.29 µM) |  | 1 (≈ 1.32 µM) | 2 (≈ 2.64 µM) | 4 (≈ 5.29 µM) |  | 2.02 |  | 2 (≈ 2.64 µM) | 2 (≈ 2.64 µM) | 1 (≈ 1.32 µM) | 11.6 | 1 (≈ 1.32 µM) | 1 (≈ 1.32 µM)
CC(=O)OC[C@H]1O[C@@H](Oc2c(-c3ccc(O)c(O)c3)oc3cc(O)cc(O)c3c2=O)[C@H](OC(C)=O)[C@@H](OC(C)=O)[C@H]1OC(C)=O | 128 (≈ 202 µM) | > 128 | 64 (≈ 101 µM) | 32 (≈ 50.6 µM) | 32 (≈ 50.6 µM) | > 128 |  |  | 32 (≈ 50.6 µM) | 32 (≈ 50.6 µM) | 64 (≈ 101 µM) |  | 64 (≈ 101 µM) | 64 (≈ 101 µM)
CO[C@@H]1[C@@H](OC(N)=O)[C@@H](O)[C@H](Oc2ccc3c(O)c(NC(=O)c4ccc(O)c(CC=C(C)C)c4)c(=O)oc3c2C)OC1(C)C [NOVOBIOCIN] | 0.25 (≈ 0.408 µM) | 8 (≈ 13.1 µM) | 0.13 (≈ 0.212 µM) | > 128 | 2 (≈ 3.26 µM) | 8 (≈ 13.1 µM) |  |  | 0.25 (≈ 0.408 µM) | 0.25 (≈ 0.408 µM) | 0.13 (≈ 0.212 µM) | 0.11 | 8 (≈ 13.1 µM) | 0.25 (≈ 0.408 µM)
O=c1c(O)c(-c2ccc(O)c(O)c2)oc2cc(O)cc(O)c12 [QUERCETIN] | > 128 | > 128 | > 128 | > 128 | > 128 | 64 (≈ 212 µM) |  | 0.14 | > 128 | > 128 | > 128 | 6.42 | > 128 | > 128
